{"source": "ChEMBL document CHEMBL4043182", "about": "“On the synthesis of quinone-based BODIPY hybrids: New insights on antitumor activity and mechanism of action in cancer cells” (Bioorg Med Chem Lett, 2017)", "key": {"SF-295 [1]": {"tested_on": "SF-295", "experiment": "Antiproliferative activity against human SF295 cells after 72 hrs by MTT assay", "assay_type": "functional, cell-based", "settings": "SF-295, 72 h", "summary_of_the_method": "(§1)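 MTT reduction: cancer lines plated at 0.7×10^5 to 0.3×10^6 cells/well, V79 and L929 fibroblasts at 0.5×10^5 cells/well. Compounds in DMSO (0.1%) were given for 24 h at 0.04–40.92 µM or 72 h at 0.04–8.19 µM. Fresh medium with 0.5 mg/mL MTT was added for 3 h, then formazan was dissolved in DMSO and read at 595 nm as % of control. IC50 came from nonlinear regression with 95% CI. Doxorubicin (0.001–1.06 µM) was the positive control. Triplicate, ≥3 repeats.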"}, "HCT-116 [2]": {"tested_on": "HCT-116", "experiment": "Antiproliferative activity against human HCT116 cells after 72 hrs by MTT assay", "assay_type": "functional, cell-based", "settings": "HCT-116, 72 h", "summary_of_the_method": "as §1"}, "[3]": {"experiment": "Selective index, ratio of IC50 for chinese hamster V79 cells to IC50 for human SF295 cells", "summary_of_the_method": "(§2)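 Selectivity index is the ratio of the IC50 in a non-cancer murine line (V79 or L929) to the IC50 in the cancer line. […] MTT was 0.5 mg/mL for 3 h, formazan dissolved in DMSO and read at 595 nm as % of control. IC50s were derived by nonlinear regression; triplicate, at least three repeats.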"}, "[4]": {"experiment": "Selective index, ratio of IC50 for chinese hamster V79 cells to IC50 for human MDA-MB-435 cells", "summary_of_the_method": "as §2"}, "[5]": {"experiment": "Selective index, ratio of IC50 for chinese hamster V79 cells to IC50 for human HCT116 cells", "summary_of_the_method": "as §2"}, "HCT-116 [6]": {"tested_on": "HCT-116", "experiment": "Induction of lipid peroxidation in human HCT116 cells assessed as increase in MDA levels at 2.5 to 10 uM after 24 hrs in absence of NAC by TBARS assay", "assay_type": "functional, cell-based", "summary_of_the_method": "(§3)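 TBARS: cells were exposed 24 h, with or without 24 h prior 5 mM NAC, and lysed in Tris-HCl. Lysate was heated with TCA/0.25 M HCl and 6.7 mg/mL TBA for 15 min at 100 °C, centrifuged, and read at 532 nm. Hydrolyzed tetramethoxypropane served as standard, with values normalized to protein. H2O2 (10 µM) was the positive control. Three independent experiments in triplicate; ANOVA/Tukey.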"}, "L929 [7]": {"tested_on": "L929", "experiment": "Induction of lipid peroxidation in mouse L929 cells assessed as increase in MDA levels at 2.5 to 10 uM after 24 hrs in absence of NAC by TBARS assay", "assay_type": "cell-based", "settings": "l929, 24 h", "summary_of_the_method": "as §3"}, "PC-3 [8]": {"tested_on": "PC-3", "experiment": "Induction of lipid peroxidation in human PC3 cells assessed as increase in MDA levels at 2.5 to 10 uM treated 24 hrs post NAC addition measured after 24 hrs by TBARS assay", "assay_type": "functional, cell-based", "summary_of_the_method": "as §3"}, "SF-295 [9]": {"tested_on": "SF-295", "experiment": "Induction of lipid peroxidation in human SF295 cells assessed as increase in MDA levels at 2.5 to 10 uM treated 24 hrs post NAC addition measured after 24 hrs by TBARS assay", "assay_type": "functional, cell-based", "summary_of_the_method": "as §3"}, "L929 [10]": {"tested_on": "L929", "experiment": "Induction of lipid peroxidation in mouse L929 cells assessed as increase in MDA levels at 2.5 to 10 uM treated 24 hrs post NAC addition measured after 24 hrs by TBARS assay", "assay_type": "cell-based", "settings": "l929, 24 h", "summary_of_the_method": "as §3"}, "PC-3 [11]": {"tested_on": "PC-3", "experiment": "Induction of oxidative stress in human PC3 cells assessed as GSH to GSSG ratio at 5 uM treated 24 hrs post NAC addition measured after 24 hrs by spectrophotometric analysis (reference value: 2.69 +/- 0.21 microg/mg)", "assay_type": "functional", "summary_of_the_method": "(§4)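 Cells were pretreated 24 h with 5 mM NAC, then exposed 24 h to test compound at 5 µM. Controls received 0.1% DMSO. Extracts were prepared by sonication and HClO4 precipitation, then neutralized with KOH. Total glutathione was read by DTNB/glutathione reductase/NADPH rate at 412 nm. GSSG was measured after 4-vinylpyridine (0.1%, 1 h, RT) and GSH derived by difference. Values are normalized to protein, triplicates, three independent runs.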"}, "SF-295 [12]": {"tested_on": "SF-295", "experiment": "Induction of oxidative stress in human SF295 cells assessed as total GSH levels at 5 uM after 24 hrs by spectrophotometric analysis (reference value: 3.16 +/- 0.21 microg/mg)", "assay_type": "functional"}, "SF-295 [13]": {"tested_on": "SF-295", "experiment": "Induction of oxidative stress in human SF295 cells assessed as total GSH levels at 5 uM treated 24 hrs post NAC addition measured after 24 hrs by spectrophotometric analysis (reference value: 3.16 +/- 0.21 microg/mg)", "assay_type": "functional", "summary_of_the_method": "as §4"}, "HCT-116 [14]": {"tested_on": "HCT-116", "experiment": "Induction of oxidative stress in human HCT116 cells assessed as total GSH levels at 5 uM after 24 hrs by spectrophotometric analysis (reference value: 3.74 +/- 0.55 microg/mg)", "assay_type": "functional"}, "L929 [15]": {"tested_on": "L929", "experiment": "Induction of oxidative stress in mouse L929 cells assessed as total intracellular thiol levels at 5 uM treated 24 hrs post NAC addition measured after 24 hrs by spectrophotometric analysis (reference value: 4.87 +/- 0.25 microg/mg)", "assay_type": "cell-based", "settings": "l929, 24 h"}, "L929 [16]": {"tested_on": "L929", "experiment": "Induction of oxidative stress in mouse L929 cells assessed as GSH to GSSG ratio at 5 uM after 24 hrs by spectrophotometric analysis (reference value: 3.55 +/- 0.51 microg/mg)", "assay_type": "cell-based", "settings": "l929, 24 h"}, "SF-295 [17]": {"tested_on": "SF-295", "experiment": "Cytotoxicity against human SF295 cells after 24 hrs in presence of GSH-OEt by MTT assay", "assay_type": "functional, cell-based", "settings": "SF-295, 24 h", "summary_of_the_method": "(§5)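 24 h MTT exposure (0.04–40.92 µM in 0.1% DMSO), with or without co-treatment with GSH ethyl ester (15 mM) to gauge the ROS contribution. MTT was 0.5 mg/mL for 3 h, with formazan dissolved in DMSO and absorbance at 595 nm expressed as % of control. Triplicate, repeated at least three times.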"}, "HCT-116 [18]": {"tested_on": "HCT-116", "experiment": "Cytotoxicity against human HCT116 cells after 24 hrs in presence of GSH-OEt by MTT assay", "assay_type": "functional, cell-based", "settings": "HCT-116, 24 h", "summary_of_the_method": "as §5"}, "PC-3 [19]": {"tested_on": "PC-3", "experiment": "Cytotoxicity against human PC3 cells after 24 hrs in absence of GSH-OEt by MTT assay", "assay_type": "functional, cell-based", "settings": "PC-3, 24 h", "summary_of_the_method": "as §5"}, "PC-3 [20]": {"tested_on": "PC-3", "experiment": "Geno-toxicity in human PC3 cells assessed as induction of DNA damage at 2.5 to 10 uM after 24 hrs in absence of NAC by alkaline comet assay", "assay_type": "functional, cell-based", "summary_of_the_method": "(§6)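 Alkaline comet assay after 24 h at 2.5, 5 and 10 µM, with or without 24 h pretreatment with 5 mM NAC. Cells were trypsinized and embedded in 0.75% low-melting agarose, then lysed at pH 10, 4 °C, ≥1 h. DNA was unwound 20 min at pH >13 and electrophoresed 20 min at 25 V, 300 mA (0.86 V/cm), then stained with ethidium bromide. 100 cells (2 slides) were scored in classes 0–4 for a damage index. Mean ± SEM, three independent experiments in triplicate.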"}, "SF-295 [21]": {"tested_on": "SF-295", "experiment": "Geno-toxicity in human SF295 cells assessed as induction of DNA damage at 2.5 to 10 uM after 24 hrs in absence of NAC by alkaline comet assay", "assay_type": "functional, cell-based", "summary_of_the_method": "as §6"}, "PC-3 [22]": {"tested_on": "PC-3", "experiment": "Geno-toxicity in human PC3 cells assessed as induction of DNA damage at 2.5 to 10 uM treated 24 hrs post NAC addition measured after 24 hrs by alkaline comet assay", "assay_type": "functional, cell-based", "summary_of_the_method": "as §6"}, "SF-295 [23]": {"tested_on": "SF-295", "experiment": "Geno-toxicity in human SF295 cells assessed as induction of DNA damage at 2.5 to 10 uM treated 24 hrs post NAC addition measured after 24 hrs by alkaline comet assay", "assay_type": "functional, cell-based", "summary_of_the_method": "as §6"}}, "note": "Calls of active or inactive are those of the source. No cut-off for these calls is given here."}
{"smiles": "CC1(C)OC2=C(C(=O)C(=O)c3ccccc32)C1n1cc(CNC2=[N+]3C(=C(c4ccccc4)c4ccc(Cl)n4[B-]3(F)F)C=C2)nn1", "note": "(stereo not drawn)", "values": [{"measurement": "IC50", "setting": "SF-295 [1]", "result": 0.28, "unit": "µM"}, {"measurement": "IC50", "setting": "HCT-116 [2]", "result": 0.32, "unit": "µM"}, {"measurement": "Ratio IC50", "setting": "[3]", "result": 2.3}, {"measurement": "Ratio IC50", "setting": "[4]", "result": 0.8}, {"measurement": "Ratio IC50", "setting": "[5]", "result": 2}, {"measurement": "Activity", "setting": "HCT-116 [6]", "result": "Active"}, {"measurement": "Activity", "setting": "L929 [7]", "result": "Toxic"}, {"measurement": "Activity", "setting": "PC-3 [8]", "result": "inactive"}, {"measurement": "Activity", "setting": "SF-295 [9]", "result": "inactive"}, {"measurement": "Activity", "setting": "L929 [10]", "result": "Non-Toxic"}, {"measurement": "Activity", "setting": "PC-3 [11]", "result": 2.88, "unit": "µg/mg"}, {"measurement": "Activity", "setting": "SF-295 [12]", "result": 1.31, "unit": "µg/mg"}, {"measurement": "Activity", "setting": "SF-295 [13]", "result": 3.47, "unit": "µg/mg"}, {"measurement": "Activity", "setting": "HCT-116 [14]", "result": 1.78, "unit": "µg/mg"}, {"measurement": "Activity", "setting": "L929 [15]", "result": 5.21, "unit": "µg/mg"}, {"measurement": "Activity", "setting": "L929 [16]", "result": 0.33}, {"measurement": "IC50", "setting": "SF-295 [17]", "result": 9.81, "unit": "µM"}, {"measurement": "IC50", "setting": "HCT-116 [18]", "result": 14.2, "unit": "µM"}, {"measurement": "IC50", "setting": "PC-3 [19]", "result": 4.47, "unit": "µM"}, {"measurement": "Activity", "setting": "PC-3 [20]", "result": "Active"}, {"measurement": "Activity", "setting": "SF-295 [21]", "result": "Active"}, {"measurement": "Activity", "setting": "PC-3 [22]", "result": "Active"}, {"measurement": "Activity", "setting": "SF-295 [23]", "result": "Active"}]}
